# MT stabilize HCS: microtubule stabilizers in HeLa cells; HeLa tubulin immunostaining HCS, 24 h; share of cells brighter than vehicle mean+2SD; % tubulin-high responders, % at 10 µM; 0.83% of 200,000 active;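 active means plate Z-score above 3 for both tubulin-high and condensed-nucleus cell shares, with cell loss under 80%, at 10 µM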;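 further: anti alpha tubulin signal scored within the nucleus-defined area of each cell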
# RAM inhibit: blocks the yeast RAM network; S. cerevisiae dse1pr::URA3 reporter, 5-FOA growth OD615, 2 d; analog-sensitive cbk1-as2 kinase mutant strain; inhibition, % at 50 µM; 1.8% of 190,000 active; AID 868;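 active means inhibition above a set limit, 3 SD over mean compound inhibition, cut at about 8.4% in these data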;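 further: 0% = DMSO-only wells with no growth and 100% = 10 µM 1-NA-PP1 full growth; inhibition rescues growth on 5-FOA so higher OD means more RAM inhibition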
# b-catenin transl: modulators of beta-catenin nuclear translocation. HeLa beta-catenin nuclear translocation, immunofluorescence imaging. nuclear translocation activity, % at 5 µM. 0.3% of 190,000 active;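 active means nuclear translocation activity above 50% at 5 µM, with a well cell count of 50 or more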;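 further: per-cell ratio of nuclear to cytoplasmic median beta-catenin stain intensity; plate controls were DMSO negative control for no effect and GSK-3 inhibitor IX positive control for full effect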
#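 Technique: fluorescence imaging of beta-catenin antibody stain plus DAPI / Material: human HeLa cell line / Incubation: compound treatment 24 h, 37°C, 5% CO2 / Read-out basis: % activation of per-cell nuclear versus cytoplasmic median beta-catenin signal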
# Yeast life ext: yeast lifespan extension | 0.68% of 130,000 active | inhibition of the nicotinamide effect, % at 10 µM | S. cerevisiae growth with nicotinamide, OD615; deaD strain in restrictive glucose medium;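 active means inhibition above a set limit, placed 3 SD over the median of all compounds, cut at about 26% in these data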;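 further: 0% = nicotinamide-treated wells and 100% = cells grown without nicotinamide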
#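 Material: Modified budding yeast, DeaD strain | Medium: Restrictive glucose medium | Probe or stimulus: 1.5 mM nicotinamide | Dosing: Single dose 10 µM compound, 0.25% DMSO | Times: 48 h at 30 °C | Technique: OD615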
# Yeast growth inh: reduces growth of yeast BB579 in restrictive medium; 0.51% of 140,000 active; S. cerevisiae BB579 growth, OD615, 48 h; inhibition, % at 10 µM;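 active means inhibition above a set limit, 3 SD over the mean compound inhibition, cut at about 44% in these data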
#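 Test system: Saccharomyces cerevisiae DeaD strain BB579, replicative lifespan model yeast | Buffer or medium: Restrictive CSMM-D medium | Doses: One dose, 10 µM compound with 0.25% DMSO | Incubation: 48 h exposure, 30 °C | Detection: Culture absorbance at 615 nm | Control set: Amphotericin B at 10 µg/mL as positive control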
# Efa HMGR inh: inhibitors of class II HMG-CoA reductase from Enterococcus faecalis | purified E. faecalis HMGR, NADPH absorbance 340 nm kinetic | inhibition, % at 10 µM | 0.41% of 190,000 active | AID 1066;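 active means inhibition above a set limit, the median over all tested compounds plus 3 SD, cut at about 9.5% in these data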;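 further: enzyme runs in reverse so mevalonate oxidation gives rising NADPH absorbance; 0% = complete reaction with DMSO and 100% = background rate lacking mevalonate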
# An asterisk follows results filed as active; nt = no result shown. Sampled rows, rich in hits. Any-hit rate of the full collection: about 3.5%.
SMILES,MT stabilize HCS,RAM inhibit,b-catenin transl,Yeast life ext,Yeast growth inh,Efa HMGR inh
CC(C)(C)NCC(O)(c1ccc(Cl)cc1)c1ccc(Cl)cc1,2,0,0,nt,nt,-2
COc1cc(C2c3c(oc4ccccc4c3=O)C(=O)N2Cc2ccco2)ccc1O (stereo not drawn),4,4,1,-7,-28,-3
CC1(C)Cc2c(sc3c2c2ncnn2c2nnc(SCC(=O)NCc4ccco4)n32)CO1,2,3,-2,-5,-44,-1
COc1ccc(NC(=O)/C=C/c2cc(OC)c(OC)c(OC)c2)cn1,1,9.0*,-1,nt,nt,0
CCN1C/C(=C\c2cccc([N+](=O)[O-])c2)C(=O)/C(=C/c2cccc([N+](=O)[O-])c2)C1,28*,3,0,23,-41,-4
Clc1cccc(Cl)c1CNc1ccc(N2CCCC2)cc1,3,3,-2,nt,nt,-5
COc1ccc(C(=O)NC2CCN(C(=S)Nc3cccc(C)c3C)CC2)cc1,2,8.6*,nt,-2,-49,2
O=C(CC(NC(=O)C(F)(F)F)c1ccccc1)Nc1nnc(CCc2ccccc2)s1 (stereo not drawn),2,4,0,-1,-9,-4
CCC(C)(NC(=O)c1ccc2c(c1)OCO2)C(=O)NC1CCCCC1 (stereo not drawn),2,-1,-2,nt,nt,-3
CCCNC(=O)N1CCN(Cc2ccco2)CC1,3,1,0,nt,nt,-6
COc1cccc(C(=O)/C=C/c2ccc(SC)cc2)c1,3,9.2*,2,-24,-31,1
CC(C)C(=O)NC(=S)Nc1c(Cl)ccc2nsnc12,nt,nt,-1,nt,nt,nt
CCOC(=O)c1c(CSC(=N)N)n(C)c2cc(Br)c(OC(C)=O)cc12,nt,nt,-2,nt,nt,nt
Cc1ccc(S(=O)(=O)CCCS(=O)(=O)c2ccc(C)cc2)cc1,2,1,0,1,-19,11*
CCOC(=O)c1nnc(-c2ccccc2)nc1NCc1ccc(Cl)cc1,1,10*,nt,13,-28,-6
O=C(CN(Cc1cccs1)C(=O)CNS(=O)(=O)c1ccccc1)NC1CCCC1,2,3,0,nt,nt,-4
Cc1c(Cl)c([N+](=O)[O-])nn1CCCC(=O)Nc1c(Cl)cccc1Cl,3,9.9*,-1,4,-67,-13
O=C(CCl)N1c2ccccc2OCC1c1ccccc1 (stereo not drawn),5,0,1,47*,-49,-5
Brc1ccc2c(c1)C(c1ccc(N3CCOCC3)cc1)=NNC(c1cccs1)=N2,1,3,-1,-5,-50,5
Cc1nc(-c2cccnc2)sc1C(=O)N/N=C/c1ccccc1Cl,nt,nt,-1,nt,nt,nt
Cn1c2c(c(=O)n(C)c1=O)C(c1ccccc1Cl)C(C#N)=C(N)O2 (stereo not drawn),nt,nt,0,nt,nt,nt
Cc1c(N2CCCC2)cc2c(c1NC(=O)c1ccccc1Cl)C(C)(C)CC2(C)C,nt,nt,-1,nt,nt,nt
O=C(ON=C1CCN(S(=O)(=O)c2ccccc2)CC1)c1ccccc1,1,0,nt,-20,-40,3
CCOC(=O)Nc1c(C(=O)OC)[nH]c2cc(OC)ccc12,36*,nt,4,nt,nt,nt
COCCN1Cc2cc3cc(C)ccc3nc2SC1=Nc1cccc(OC)c1,3,0,-1,nt,nt,4
SMILES,MT stabilize HCS,RAM inhibit,b-catenin transl,Yeast life ext,Yeast growth inh,Efa HMGR inh
c1csc(-c2nn3cnnc3c3ccccc23)c1,1,2,-2,nt,nt,3
CCN(CC)CC(=O)Nc1ccc([N+](=O)[O-])cc1,1,1,1,nt,nt,-5
N#Cc1c(Nc2ccccc2)sc(C(=O)c2ccc(F)cc2)c1N,3,11*,nt,3,-28,1
CC(C)CN1CCN(Cc2nc(C(C)C)cs2)CC1CCO (stereo not drawn),1,2,3,nt,nt,11*
O=C(N/N=C/c1ccc([N+](=O)[O-])o1)c1cc(-c2ccc(-c3ccccc3)cc2)nc2ccccc12,12*,3,46,nt,nt,-8
Cc1ccc(-c2cc3nc(-c4ccccc4)cc(N4CCOCC4)n3n2)cc1,3,4,0,nt,-14,2
O=C(Nc1ccccc1C(=O)NC(Cc1ccccc1)C(=O)NC1CCCCC1)c1ccccc1 (stereo not drawn),4,1,0,-1,-20,1
Nc1ccc2nc(SCc3ccc([N+](=O)[O-])cc3)sc2c1,2,3,3,-21,-35,-1
C=CCNC(=O)c1sccc1Oc1ccc(F)cc1[N+](=O)[O-],2,-1,0,nt,nt,-2
CC(NC(=O)/C(C#N)=C/c1ccc(Cl)c([N+](=O)[O-])c1)c1ccccc1 (stereo not drawn),3,4,0,5,46*,1
COC(=O)c1ccc(C(=O)OC)c(NC(=S)N2CCN(c3ccccn3)CC2)c1,1,0,1,nt,nt,-8
Cc1ccc([N+](=O)[O-])cc1NC(=O)C[n+]1ccccc1,2,1,1,nt,nt,13*
Cc1ccc(NC(=O)c2ccc(CSc3ccccn3)cc2)cc1,2,8.4*,nt,-12,-27,1
CCN(CC)S(=O)(=O)c1ccc(C)c(NC(=S)Nc2cccc(S(=O)(=O)N3CCCCCC3)c2)c1,3,9.0*,0,24,-42,-2
COCC1CCN(Cc2cn[nH]c2-c2cc(OC)c(OC)c(OC)c2)CC1,5,1,0,nt,nt,11*
Fc1ccc(-n2cc(CNCCc3cccnc3)c(-c3ccccc3Cl)n2)cc1,3,1,0,nt,nt,-2
CCc1[nH]nc2c1C(c1ccsc1)C(C#N)=C(N)O2 (stereo not drawn),4,3,5,nt,-19,-4
Cc1ccc(C(=O)COC(=O)c2cccc(NC(=O)c3ccc([N+](=O)[O-])cc3[N+](=O)[O-])c2)cc1,34*,5,nt,-10,-51,0
Cc1cc(-c2ccco2)c(C#N)c2nc3ccccc3n12,3,5,nt,-32,89*,2
Cn1c(=O)[nH]c(=O)c2c1nc(N/N=C/C(Br)=C/c1ccccc1)n2CCO,nt,nt,0,nt,nt,nt
COc1ccc2cc(C(=O)O)ccc2c1,3,-1,0,-29,84*,0
COc1ccc(C2C3=C(CCCC3=O)Nc3nc(SCc4ccccc4)nn32)cc1OC (stereo not drawn),3,8,0,-4,-33,-2
CN(C)S(=O)(=O)c1cccc(NC(=O)CSc2nc3c(cc2C#N)C(=O)CC(C)(C)C3)c1,24*,6,6,-3,-26,-5
O=C1CSC(c2cccnc2)N1c1cccc(Cl)c1 (stereo not drawn),2,1,-3,nt,nt,13*
COC(=O)c1cc(C(=O)N2CCN(c3cccc(Cl)c3)CC2)cc([N+](=O)[O-])c1,13,2,100*,nt,nt,-5
CC(C)c1ccc(NC(=O)COc2ccc(F)cc2C(=O)c2cnn(-c3ccccc3)c2)cc1,20*,1,nt,-6,-35,-4
O=C(CNC(=S)N(CCCN1CCOCC1)Cc1cccs1)N1CCCC1,3,-1,0,nt,nt,-11
NC(=O)CN1C(=O)C(O)(CC(=O)/C=C\c2ccc3c(c2)OCO3)c2ccccc21 (stereo not drawn),4,0,nt,nt,nt,-1
CCOc1cc(NC(=S)NCC2CCCO2)c(OCC)cc1NC(=O)CC(C)C (stereo not drawn),3,2,0,nt,nt,-2

# Source: PubChem (several laboratories)
